Measurements: ChEMBL document CHEMBL1141340, “Protein phosphatase inhibitors isolated from Spongia irregularis collected in Papua New Guinea” (J Nat Prod, 2007)
Active and inactive are the calls of the source. No cut-off for these calls is given here.

Experiments:
[1] = Inhibition of calcineurin
[2] = Inhibition of PP1c
Outline: (§1)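 Enzyme source was purified catalytic subunits of protein phosphatases PP-1 and PP-2A. Results are reported as IC50.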

[3] = Inhibition of PP2A; outline: as §1

SMILES | IC50 [1] [µM] | IC50 [2] [µM] | IC50 [3] [µM] | Activity [1]
C[C@@H]1CC[C@@H]2C(=CCCC2(C)C)[C@]1(C)CCC(CCCc1ccoc1)COP(=O)(O)O (stereo partly specified) | 230 | 36 |  | 
CC1=CCCC(C)(C)C1CC/C(C)=C/CCC(CCCc1ccoc1)COP(O)(O)=S (stereo unspecified) | 70 |  |  | 
C[C@@H]1CC[C@@H]2C(=CCCC2(C)C)[C@]1(C)CCC(CCCc1ccoc1)COS(=O)(=O)O (stereo partly specified) | 69 | 64 | 140 | 
CC(C)CCN1CC=C(CCCC(CC[C@@]2(C)C3=CCCC(C)(C)[C@@H]3CC[C@H]2C)COS(=O)(=O)O)C1=O (stereo partly specified) [IREGULARASULFATE] | 59 |  |  | 
CC1=CCCC(C)(C)C1CC/C(C)=C/CCC(CO)CCCc1ccoc1 (stereo unspecified) |  |  |  | inactive
CC1=CCCC(C)(C)C1CC/C(C)=C/CCC(CCCc1ccoc1)COS(=O)(=O)O (stereo unspecified) [HIPPOSULFATE C] | 66 | 71 | 130 | 
